Data taken from ChEMBL document CHEMBL1909522, “Inhibitory effect on NO production of phenolic compounds from Myristica fragrans” (Bioorg Med Chem Lett, 2011).
Activity calls are given as the source filed them. The rule behind the calls is not given here.

How the values were obtained:
RAW264.7 [1] = assay: Antiinflammatory activity in mouse RAW264.7 cells assessed as inhibition of LPS-induced NO production after 24 hrs by Griess reagent method; format: functional, cell-based; details: RAW264.7, 24 h
Procedure, shortened: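 RAW264.7 cells (1 × 10^5 per well) stimulated with 1 µg/mL LPS for 24 h with or without test compounds (0.5–25 µM). Nitrite in culture supernatant measured by Griess reaction as NO marker. IC50 relative to vehicle control; average of three repeated experiments.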

RAW264.7 [2] = assay: Cytotoxicity against mouse RAW264.7 cells assessed as cell viability at 50 uM after 24 hrs by MTT assay; format: cell-based; details: raw264.7, 24 h
Procedure, shortened: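 Cells remaining after the Griess step, with or without LPS (1 µg/mL) and compound at 50 µM for 24 h, assessed by MTT colorimetric assay for viability.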

RAW264.7 [3] = assay: Antiinflammatory activity in mouse RAW264.7 cells assessed as inhibition of LPS-stimulated iNOS expression after 18 hrs by immunoblot analysis; format: functional, cell-based
Procedure, shortened: (§1)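 RAW264.7 cells pretreated 30 min with compound (0, 1, 3, 10 µM), then stimulated with LPS 1 µg/mL for 18 h. Lysates in Tris-HCl pH 7.5/NP-40 buffer with protease/phosphatase inhibitors; 50 µg protein per lane on SDS-PAGE, PVDF transfer, antibody probing, ECL detection. Densitometry normalized to α-tubulin; mean ± S.D.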

RAW264.7 [4] = assay: Antiinflammatory activity in mouse RAW264.7 cells assessed as inhibition of LPS-stimulated alpha-tubulin expression at 0.1 to 10 uM after 18 hrs by immunoblot analysis; format: functional, cell-based
RAW264.7 [5] = assay: Antiinflammatory activity in mouse RAW264.7 cells assessed as inhibition of LPS-stimulated COX2 expression after 18 hrs by immunoblot analysis; format: functional, cell-based; procedure, shortened: as §1

Row | IC50 (RAW264.7 [1]) | Compound | Activity (RAW264.7 [2]) | inhibition (RAW264.7 [3]) | inhibition (RAW264.7 [4]) | inhibition (RAW264.7 [5])
1 | > 50 µM | Oc1ccc([C@@H](O)CCc2ccc3c(c2)OCO3)c(O)c1 | Non-toxic |  |  | 
2 | 24.5 µM | C=CCc1cc(OC)c(O[C@H](C)[C@@H](OC(C)=O)c2ccc(OC)c(OC)c2)c(OC)c1 |  |  |  | 
3 | 2.3 µM | O=C(CCCCCCCCc1ccc(O)c(O)c1)c1c(O)cccc1O [MALABARICONE C] | Non-toxic | Dose-dependent effect | inactive | Dose-dependent effect
4 | > 50 µM | COc1cc(CC[C@H](O)c2ccc(O)cc2O)ccc1O | Non-toxic |  |  | 
5 | > 50 µM | C=CCc1cc(OC)c(O[C@H](C)[C@@H](O)c2ccc(OC)c(OC)c2)c(OC)c1 | Non-toxic |  |  | 
6 | 32.5 µM | COc1cc(C[C@@H](C)[C@H](C)c2cc(O)c(O)c(OC)c2)ccc1O | Non-toxic |  |  | 
7 | 25 µM | C/C=C/c1ccc(O[C@H](C)[C@@H](O)c2ccc(O)c(OC)c2)c(OC)c1 | Non-toxic |  |  | 

Row | Compound | IC50 (RAW264.7 [1]) | Activity (RAW264.7 [2]) | inhibition (RAW264.7 [3]) | inhibition (RAW264.7 [4]) | inhibition (RAW264.7 [5])
8 | CC1=C(O)C(=O)C=C2C1=CC=C1[C@@]2(C)CC[C@@]2(C)[C@@H]3C[C@](C)(C(=O)O)CC[C@]3(C)CC[C@]12C [CELASTROL] | 1 µM |  |  |  | 
